High-throughput results: PubChem, several laboratories
In the library only some 1.9% were active in any assay of this set; here they are far more common.
HSV augment – increases HSV replication in cells; HSV replication augmentation in cells, fold increase; maximum fold increase; actives 0.005% (n = 220,000); AID 1956; in the data active = maximum fold increase above about 1.5; inconclusive = no clear call, values can overlap the other calls; tested in PC3 cells
MT stabilizer – microtubule stabilizers in HeLa cells; actives 0.83% (n = 200,000); HeLa tubulin immunostaining HCS, 24 h; share of cells brighter than vehicle mean+2SD; % tubulin-high responders, % at 10 µM; AID 2205;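 active = plate Z-score above 3 for both tubulin-high and condensed-nucleus cell shares, with cell loss under 80%, at 10 µM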;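 note: anti alpha tubulin signal scored within the nucleus-defined area of each cell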
Autophagy mod – alters autophagy in cells. AID 463193. actives 0.98% (n = 190,000). MEF GFP-LC3 puncta imaging; test concentration mostly 10 µM. calls only at 10 µM (by protocol);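 active = percentage of spot-positive cells more than 3 SD above its plate mean, without a fluorescence outlier flag or 80% toxicity; inconclusive = no clear call, values can overlap the other calls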
b-catenin transl – alters nuclear translocation of beta-catenin in HeLa cells; immunofluorescence imaging; nuclear translocation activity, % at 5 µM; actives 0.3% (n = 190,000);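 active = nuclear translocation activity above 50% at 5 µM, with a well cell count of 50 or more; inconclusive = wells under 50 cells across six images, flagged as toxic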;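 note: per-cell ratio of nuclear to cytoplasmic median beta-catenin stain intensity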
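System: HeLa cells, endogenous beta-catenin; compound dosing: 5 µM primary single dose, 0.1% DMSO, 0.02–20 µM confirmation series; incubation: 24 h compound exposure at 37°C, 5% CO2; signal: beta-catenin immunofluorescence imaging with DAPI; evaluation: % activation, nuclear-to-cytoplasmic median beta-catenin signal ratio per cell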
Furin inhibitor – inhibitors of human furin | P09958 | purified furin, fluorogenic substrate cleavage | inhibition, % at 20 µM or 30 µM | actives 0.061% (n = 220,000); in the data active = inhibition above about 25%
Target sequence (P09958 108-714 limits assumed): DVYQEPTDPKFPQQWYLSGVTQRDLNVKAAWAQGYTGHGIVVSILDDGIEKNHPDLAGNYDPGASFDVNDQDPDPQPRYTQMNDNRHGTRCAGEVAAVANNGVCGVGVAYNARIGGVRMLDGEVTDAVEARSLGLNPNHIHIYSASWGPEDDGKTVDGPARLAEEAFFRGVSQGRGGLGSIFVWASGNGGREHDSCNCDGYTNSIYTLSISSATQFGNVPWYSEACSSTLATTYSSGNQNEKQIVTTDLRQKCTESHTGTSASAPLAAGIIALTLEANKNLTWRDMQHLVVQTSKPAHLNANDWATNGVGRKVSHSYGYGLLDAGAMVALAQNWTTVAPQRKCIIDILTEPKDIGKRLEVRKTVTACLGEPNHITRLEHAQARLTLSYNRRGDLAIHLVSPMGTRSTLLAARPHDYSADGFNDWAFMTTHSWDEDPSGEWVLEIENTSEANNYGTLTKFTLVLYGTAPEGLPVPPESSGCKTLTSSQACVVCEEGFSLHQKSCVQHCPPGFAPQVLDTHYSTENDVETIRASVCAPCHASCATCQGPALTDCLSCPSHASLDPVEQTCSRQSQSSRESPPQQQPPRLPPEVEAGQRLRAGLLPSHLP
Ins promoter up – MIN6 insulin promoter up-regulation. MIN6 insulin promoter-GFP reporter, high-content imaging; hits give high values. z-score at 5 µM. actives 0.3% (n = 190,000). AID 1625;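 active = z-score above 3 at 5 µM with at least 500 cells counted in the well; inconclusive = wells under 500 cells, flagged as cytotoxic or low count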
Hits are given with their value.

COc1cccc(-c2nn(C)c3sc(C(=O)Nc4ccc5c(c4)OCCO5)cc23)c1 was read as HSV augment inactive, MT stabilizer inactive, Autophagy mod active, b-catenin transl inactive, Furin inhibitor inactive and Ins promoter up inactive.
For COC(=O)c1c(C)oc2ccc(N(C(=O)c3ccncc3)S(=O)(=O)c3ccc4ccccc4c3)cc12 the results were HSV augment inactive, MT stabilizer 27.3, Autophagy mod inactive, b-catenin transl inactive, Furin inhibitor inactive and Ins promoter up inactive.
Screening COc1cc(CC(=O)OCC(=O)c2ccc3c(c2)OCCO3)cc(OC)c1OC returned HSV augment inactive, MT stabilizer 17, Autophagy mod active, b-catenin transl 158, Furin inhibitor inactive and Ins promoter up inconclusive.
Screening COc1ccc(/C=N/n2cncn2)cc1Cn1cc([N+](=O)[O-])cn1 returned HSV augment inactive, b-catenin transl inactive, Furin inhibitor inactive and Ins promoter up inactive.
`CCCCc1nc2sc3c(SCCN(C)C)ncnc3c2c2c1CCC2` gave HSV augment inactive, b-catenin transl inactive, Furin inhibitor inactive and Ins promoter up inactive.
For COc1cccc(/C=N/n2c(SC)nnc2-c2ccccc2)c1O the results were MT stabilizer inactive, Autophagy mod inactive, b-catenin transl 90, Furin inhibitor inactive and Ins promoter up inactive.
`COc1ccccc1NC(=S)N(Cc1ccco1)Cc1cc2cc(C)c(C)cc2[nH]c1=O` gave MT stabilizer inactive, Autophagy mod inactive, b-catenin transl 64 and Furin inhibitor inactive.
Screening Nc1ccc2c(c1)C(=O)C(=O)c1ccccc1-2 returned HSV augment inactive, MT stabilizer inactive, Autophagy mod inactive, Furin inhibitor inactive and Ins promoter up inconclusive.
Screening COC(=O)c1sccc1-n1cccc1C(=O)C(=O)Nc1ccc(F)cc1 returned HSV augment inactive, MT stabilizer inactive, Autophagy mod inactive, b-catenin transl inactive, Furin inhibitor inactive and Ins promoter up inactive.
Screening Cc1cccc(C)c1-n1c(C)cc(/C=N\Nc2ccc([N+](=O)[O-])cn2)c1C returned HSV augment inconclusive, MT stabilizer inactive, Autophagy mod active, b-catenin transl inactive and Furin inhibitor inactive.
`C=CCNCC(=O)N1N=C(c2ccc3ccccc3c2)CC1c1ccc(OC)cc1` (centres undefined) gave HSV augment inactive, MT stabilizer inactive, Autophagy mod active, b-catenin transl inactive, Furin inhibitor inactive and Ins promoter up inactive.
For Cc1ccc(NC(=O)/C=C/c2ccc(Cl)cc2)nc1 the results were HSV augment inactive, MT stabilizer 21, Autophagy mod inactive, b-catenin transl inactive, Furin inhibitor inactive and Ins promoter up inactive.
`O=C(/C=C\c1ccco1)Nc1nc(-c2ccc3ccccc3c2)cs1` gave HSV augment inactive, MT stabilizer inactive, Autophagy mod inactive, b-catenin transl inactive, Furin inhibitor inactive and Ins promoter up inactive.
For O=C(Nc1ccc(Cl)cc1)/C(=C/c1ccc([N+](=O)[O-])cc1)c1nc2ccccc2s1 the results were HSV augment inactive, MT stabilizer 36, Autophagy mod inactive, b-catenin transl inactive, Furin inhibitor inactive and Ins promoter up inactive.
Cc1cccc(N2CCN(C(=S)Nc3ccc4nc(N5CCN(C)CC5)cc(C)c4c3)CC2)c1C was read as HSV augment inactive, MT stabilizer inactive, Autophagy mod active, b-catenin transl inactive and Furin inhibitor inactive.
COc1cc(CN2CCCC(CO)(Cc3cccc(Cl)c3)C2)cc2c1OCO2 (centres undefined) was read as HSV augment inactive, MT stabilizer inactive, Autophagy mod inactive, b-catenin transl inactive, Furin inhibitor inactive and Ins promoter up inactive.
CCn1c(C(=O)Nc2ccsc2C(=O)OC)cc2sc(Cl)cc21 was read as HSV augment inactive, MT stabilizer inactive, Autophagy mod active, Furin inhibitor inactive and Ins promoter up inactive.
For CCN(CC)C(=O)c1sc2nc(-c3cccs3)cc(-c3cccs3)c2c1N the results were HSV augment inactive, b-catenin transl inactive and Furin inhibitor inactive.
Screening O=C(Cn1cnc2sc(-c3ccccc3)cc2c1=O)NCc1ccccc1 returned HSV augment inactive, MT stabilizer 36, Autophagy mod active, Furin inhibitor inactive and Ins promoter up inactive.
COc1ccc(CNC(=O)Cn2ncn3c(cc4ccccc43)c2=O)cc1 was read as HSV augment inactive, b-catenin transl inactive, Furin inhibitor inactive and Ins promoter up inactive.
`CC(=O)c1ccc(Nc2cc(C)nc3c(C)cccc23)cc1` gave HSV augment inactive, MT stabilizer 18, Autophagy mod inactive, b-catenin transl 67, Furin inhibitor inactive and Ins promoter up inactive.
Screening Clc1ccc(C2=NNC(=NCc3ccc4c(c3)OCO4)SC2)cc1 returned HSV augment inactive, MT stabilizer inactive, Autophagy mod inactive, b-catenin transl inactive, Furin inhibitor inactive and Ins promoter up inactive.
COc1ccc(OC)c(CN2C(=O)c3ccccc3C2C(=O)NCc2cccnc2)c1 (centres undefined) was read as HSV augment inactive, MT stabilizer inactive, Autophagy mod inactive, b-catenin transl inactive, Furin inhibitor inactive and Ins promoter up inactive.
For Cc1ccc2cc(CN(Cc3ccco3)C(=O)c3cccs3)c(=O)[nH]c2c1 the results were HSV augment inactive, MT stabilizer 34, Autophagy mod inactive, Furin inhibitor inactive and Ins promoter up inactive.
For O=C1CCC(C(=O)N2CCCC(C(=O)c3ccc4c5c(cccc35)CC4)C2)=NN1 (centres undefined) the results were HSV augment inactive, MT stabilizer 33, Autophagy mod inactive, b-catenin transl inactive and Furin inhibitor inactive.
Screening O=C(N/N=C/c1c[nH]c2ccccc12)c1cc(-c2ccccc2)n[nH]1 returned HSV augment inactive, MT stabilizer inactive, Autophagy mod inactive, b-catenin transl inactive, Furin inhibitor inactive and Ins promoter up inactive.
C=CCc1cc(C=O)cc(OC)c1OCc1ccc(C(=O)O)cc1 was read as HSV augment inactive, MT stabilizer inactive, Autophagy mod inactive, b-catenin transl inactive, Furin inhibitor inactive and Ins promoter up inactive.
Screening CC1CC2(C)Oc3ccccc3CC2C(C)C1CNCCCN(C)C (centres undefined) returned HSV augment inactive, MT stabilizer inactive, Autophagy mod inactive, b-catenin transl 57, Furin inhibitor inactive and Ins promoter up inconclusive.
Cc1ccc(-c2cc(C(=O)N/N=C/c3c[nH]c4ccccc34)[nH]n2)cc1 was read as HSV augment inactive, MT stabilizer 17, Autophagy mod inactive, b-catenin transl inactive, Furin inhibitor inactive and Ins promoter up inactive.
`O=[N+]([O-])c1ccc(-c2ccc(/C=N/Nc3nc(N4CCCCC4)nc(N4CCCCC4)n3)o2)cc1` gave MT stabilizer inactive, Autophagy mod active, b-catenin transl inactive and Furin inhibitor inactive.
Screening c1ccc(-n2ncc3c(NCCCN4CCOCC4)ncnc32)cc1 returned HSV augment inactive, MT stabilizer inactive, Autophagy mod inactive, b-catenin transl inactive, Furin inhibitor inactive and Ins promoter up inactive.
